Bioassay records: PubChem BioAssay, Sanford-Burnham Center for Chemical Genomics
CendR NRP1 mod – modulators of CendR peptide binding to human neuropilin-1; O14786; FAM-RPARPAR peptide binding to NRP-1, fluorescence polarization; inhibition, % at 25 µM; 360,000 tested, 0.85% active;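 active = inhibition or corrected inhibition above about 18%, plus a signal ratio from 0.5 to 1.5, limit read from the data, passing the limit was not always enough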
SENP1 inh – SENP1 (human) catalytic domain inhibition; recombinant SENP1 catalytic domain, CyPet-SUMO1-YPet FRET cleavage; inhibition, % at 10 µM; AID 624204; 360,000 tested, 0.21% active;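 active = inhibition at least 30% at 10 µM, raw YFP signal under a set limit, fluorescence ratio 0.5 to 1.5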
Target sequence (Q9P0U3 419-644 limits assumed): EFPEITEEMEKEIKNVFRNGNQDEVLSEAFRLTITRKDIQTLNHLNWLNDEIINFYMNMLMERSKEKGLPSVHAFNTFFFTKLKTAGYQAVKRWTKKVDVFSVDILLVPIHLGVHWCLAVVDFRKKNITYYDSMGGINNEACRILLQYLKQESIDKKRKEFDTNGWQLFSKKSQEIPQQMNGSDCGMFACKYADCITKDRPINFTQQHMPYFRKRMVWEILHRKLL
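material = recombinant human SENP1 catalytic domain, His6-tagged | quantity = 20 pM enzyme | reagent = 25 nM SUMO1 FRET substrate | compound dosing = 10 µM single point, 0.5% DMSO | timing = 50 min enzyme reaction, room temperature, light-protected | detection = FRET, CFP and YFP emission | control set = no-enzyme low, enzyme-DMSO high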
SENP8 block-1 – inhibitors of human SENP8 protease. recombinant SENP8, Nedd8 substrate fluorescence. 360,000 tested, 0.64% active. inhibition, % at 20 µM. Q96LD8; in the data active = inhibition mostly above about 40%, no sharp cut-off; inactive = mostly below about 27%
Target sequence (Q96LD8 whole entry, looked up): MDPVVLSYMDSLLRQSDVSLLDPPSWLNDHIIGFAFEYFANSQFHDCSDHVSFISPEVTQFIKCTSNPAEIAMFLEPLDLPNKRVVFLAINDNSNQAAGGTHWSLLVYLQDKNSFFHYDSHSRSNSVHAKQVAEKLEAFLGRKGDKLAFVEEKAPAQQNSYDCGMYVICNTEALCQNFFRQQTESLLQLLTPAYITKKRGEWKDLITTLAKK
SENP6 inh – SENP6 protease inhibition | Q9GZR1 | Recombinant SENP6 catalytic domain, aminoluciferin luminescence | inhibition, % at 10 µM | 330,000 tested, 1.8% active | AID 2599;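 active = inhibition above about 50% at the single tested dose, limit read from the data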
SENP8 block-2 – SENP8 protease inhibition. inhibition, % at 10 µM. Q96LD8. 330,000 tested, 1.2% active. purified SENP8, Z-RLRGG-aminoluciferin cleavage, luminescence; in the data active = inhibition above about 50%
SENP7 inh – SENP7 protease inhibition | recombinant SENP7, Z-RLRGG-aminoluciferin luminescence, 40 min | inhibition, % at 5 µM | 330,000 tested, 1.5% active | AID 434973;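 active = inhibition above about 50% at the single test dose, limit read from the data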
Each line names hits and unclear results; the compound was inactive in the other large screens. Most compounds without a hit are left out; they make up all but 3.3% or so of the library.

CCCCn1nnnc1C(c1cc2ccccc2o1)N(CCC#N)Cc1ccccc1 (stereo unspecified)	none (no result: SENP6 inh, SENP8 block-2, SENP7 inh)
CC1=NN(c2ccc([N+](=O)[O-])cc2)C(=O)C1	SENP8 block-1 71 (no result: SENP6 inh, SENP8 block-2, SENP7 inh)
O=[N+]([O-])c1ccc(S(=O)(=O)N/N=C/c2ccc3c(c2)OCO3)cc1	none
CCCc1c(-c2ccc(Cl)cc2)ncn1Cc1cccc(-c2ccccc2)c1	none (no result: SENP6 inh, SENP8 block-2, SENP7 inh)
CCc1nc2c(OCc3ccccc3C)cccn2c1N(C)C(=O)c1ccco1	none (no result: SENP6 inh, SENP8 block-2, SENP7 inh)
Cc1ccc(C(=O)c2ccc([N+](=O)[O-])cc2)cc1	none
CC(=O)c1cccc(NC(=O)COC(=O)c2cccs2)c1	none
CCCCn1c(CCNC(=O)c2ccco2)nc2ccccc21	none
CC(=O)Nc1ccc(CN(C)c2c(C)nc3ccc(C(=O)N(C)Cc4ccccc4)cn23)cc1	none (no result: SENP6 inh, SENP8 block-2, SENP7 inh)
CN1CCN(c2ccc(S(=O)(=O)N3CCCCC3)cn2)CC1	none
O=C(c1cccc(S(=O)(=O)N2CCCCC2)c1)N1CCc2ccccc21	CendR NRP1 mod 32
O=C1C(NS(=O)(=O)c2ccc(Cl)cc2)=C(N2CCCCC2)C(=O)c2ccccc21	SENP8 block-1 45.9
COc1cc(/C=N/N=C2/C(=O)Nc3ccccc32)cc(OC)c1O	CendR NRP1 mod 25
Cc1cc2c(SCC(=O)Nc3cccc(O)c3)ncnc2s1	none (no result: SENP6 inh, SENP8 block-2, SENP7 inh)
CC(=O)Nc1cccc(NC(=O)c2oc3ccccc3c2C)c1	SENP7 inh 54.1 (no result: CendR NRP1 mod, SENP1 inh, SENP8 block-1)
Cc1ccc(C(O)c2ncc(-c3ccccc3)[nH]2)c(C)c1 (stereo unspecified)	none (no result: SENP6 inh, SENP8 block-2, SENP7 inh)
COc1ccc(-c2nc3ccccn3c2C=O)cc1	SENP6 inh 62, SENP7 inh 55
CCOC(=O)c1c(C)oc2c1c(C=NCCO)c(O)c1ccccc12	CendR NRP1 mod 35.1 (no result: SENP6 inh, SENP8 block-2, SENP7 inh)
COc1ccc(S(=O)(=O)N2CCC(C(=O)N[C@@H](C)C(=O)NCc3ccccn3)CC2)cc1	none (no result: SENP6 inh, SENP8 block-2, SENP7 inh)
CC(C)C[C@@H](COc1ccccc1)N1CCN(CCc2ccccc2)CCC1=O	CendR NRP1 mod 36.4
COc1cccc(N=Nc2c(N)[nH]n3c(=O)cc(-c4ccccc4)nc23)c1	SENP8 block-1 65
Cn1ccnc1Sc1cc(Cl)ccc1[N+](=O)[O-]	none
CC1(C(=O)Nc2ccc3c(c2)OCCO3)CCC(=O)N1C1CCN(Cc2ccccc2)CC1 (stereo unspecified)	none (no result: SENP6 inh, SENP8 block-2, SENP7 inh)
COC(=O)C1=C(C)N(CCCC(=O)O)C(=O)NC1c1ccc(-c2ccccc2)cc1 (stereo unspecified)	CendR NRP1 mod 29.9
Cc1cc(C)c(C(O)c2ncc(-c3ccccc3F)[nH]2)c(C)c1 (stereo unspecified)	none (no result: SENP6 inh, SENP8 block-2, SENP7 inh)
CCN1CCCSC1=S	none (no result: SENP6 inh, SENP8 block-2, SENP7 inh)
Cc1cccc(N(C)c2ncnc3onc(-c4ccc(F)cc4)c23)c1C	CendR NRP1 mod 21.5
Cc1cc(-c2nc3ccccc3s2)ccc1N	none (no result: SENP6 inh, SENP8 block-2, SENP7 inh)
Cc1ccccc1N1C(=O)c2ccccc2NC1c1ccncc1 (stereo unspecified)	CendR NRP1 mod 28.0
Cc1ccc(-c2ccc(/C=N/NC(=S)Nc3ccccc3)o2)cc1[N+](=O)[O-]	none
COc1cccc(NC(=O)c2cc3cccc(OC)c3o/c2=N\O)c1	SENP7 inh 82 (no result: CendR NRP1 mod, SENP1 inh, SENP8 block-1)
Cc1[nH]n(-c2ccccc2)c(=O)c1C(C[N+](=O)[O-])c1ccccc1Cl (stereo unspecified)	CendR NRP1 mod 31, SENP8 block-1 64
Cn1nnnc1SCc1nnc(-c2ccc(F)cc2)o1	CendR NRP1 mod 24.9
Cc1ccc(S(=O)(=O)N2CCOCC2)cc1NCC(=O)Nc1ccc(OC(F)(F)F)cc1	CendR NRP1 mod 20
Cc1nn(C2CCS(=O)(=O)C2)c(C)c1CN(C)C(=O)c1ccccc1 (stereo unspecified)	none
Cc1ccc(Nc2c([N+](=O)[O-])ccc3c2=NC2(CCCCC2)N=3)cc1	SENP8 block-1 44.1
O=C1NC(Cc2ccc(O)cc2)c2nc3ccc(F)cc3c(=O)n2-c2ncccc21 (stereo unspecified)	none (no result: SENP6 inh, SENP8 block-2, SENP7 inh)
O=C(CSc1nnc(SCc2ccc(Cl)cc2)s1)N/N=C/c1ccc(C(=O)O)cc1	SENP6 inh 85.0, SENP8 block-2 64.9
CC(C(=O)NN=C(c1ccccc1)c1ccccc1)N1CCOCC1 (stereo unspecified)	CendR NRP1 mod 26.5
C[C@@H]1CN([C@H](C)CO)C(=O)c2c(c3ccccc3n2C)-c2ccccc2CO[C@H]1CN(C)S(=O)(=O)c1cn(C)cn1	none (no result: SENP6 inh, SENP8 block-2, SENP7 inh)
COc1ccc(N=[N+]([O-])c2ccc(OC)cc2)cc1	SENP8 block-1 41.3 (no result: SENP6 inh, SENP8 block-2, SENP7 inh)
NC(=O)c1ccc(N=Nc2c(O)c3ccccc3[nH]c2=O)cc1	none (no result: CendR NRP1 mod, SENP1 inh, SENP8 block-1)
COc1cccc(CC(NC(C)=O)C(=O)NC2CCN(C(=O)c3ccc(Cl)cc3)CC2)c1 (stereo unspecified)	CendR NRP1 mod 18.7
O=C1NC[C@@H](CCCCN2C[C@H](Cc3ccc(O)cc3)N(CCC3CCCCC3)C(=O)C2=O)N(CCc2ccc(O)cc2)C1=O	none (no result: SENP6 inh, SENP8 block-2, SENP7 inh)
Cc1ccc(S(=O)(=O)/N=C2\C=C(NS(=O)(=O)c3ccccc3)C(=O)c3ccccc32)c(C)c1	SENP8 block-1 50 (no result: SENP6 inh, SENP8 block-2, SENP7 inh)
CCc1cccc(NC(=O)COC(=O)C2COc3ccccc3O2)c1 (stereo unspecified)	none (no result: SENP6 inh, SENP8 block-2, SENP7 inh)
O=C(COc1ccc(Cl)cc1Br)N1CCN(c2ccccc2)CC1	CendR NRP1 mod 34
C[C@@H]1CN([C@H](C)CO)C(=O)CCCn2nncc2CO[C@H]1CN(C)C(=O)c1ccc2ccn(C)c2c1	none (no result: SENP6 inh, SENP8 block-2, SENP7 inh)
O=C(COC(=O)CSc1ccccc1)NC1CCS(=O)(=O)C1 (stereo unspecified)	none (no result: SENP6 inh, SENP8 block-2, SENP7 inh)
Cn1nc(C(F)(F)F)c(C#N)c1N1CCN(c2cccc(C(F)(F)F)c2)CC1	CendR NRP1 mod 39.0
CC1(C(=O)NS(=O)(=O)c2ccc(C#N)cc2)CCN1C(=O)Cc1ccc(Cl)cc1Cl (stereo unspecified)	none (no result: SENP6 inh, SENP8 block-2, SENP7 inh)
Cc1cc(SCC(=O)c2cc(C)n(C)c2C)nc2ccccc12	CendR NRP1 mod 42
CC(Oc1ccc2c3c(c(=O)oc2c1)CCC3)C(=O)NC1CCN(Cc2ccccc2)CC1 (stereo unspecified)	CendR NRP1 mod 18
O=C(C1CCCO1)N1CCc2ccccc21 (stereo unspecified)	CendR NRP1 mod 56
CCOC(=O)N1CCN(C2=C(NS(=O)(=O)c3ccccc3)C(=O)c3ccccc3C2=O)CC1	SENP8 block-1 54.2
CCOc1cc(NC(=S)NCCCN2CCOCC2)c(OCC)cc1NC(=O)c1cccs1	CendR NRP1 mod 24
COc1ccccc1NS(=O)(=O)c1cc(N/C(=N\S(=O)(=O)c2ccccc2)c2ccc(F)cc2)ccc1Cl	CendR NRP1 mod 34
CC1(C2CC2)NC(=O)N(CC(=O)Nc2ccc(OC(F)F)cc2)C1=O (stereo unspecified)	none (no result: SENP6 inh, SENP8 block-2, SENP7 inh)
CC(=O)Nc1ccc(-c2cc3ccccc3o2)cc1	SENP7 inh 50.6
O=C(CCCC(=O)OCC(=O)c1cccs1)Nc1ccc(F)cc1	none
CC(=O)Nc1ccc(NC(=S)NC(=O)c2oc3ccccc3c2C)cc1	none
O=[N+]([O-])c1ccc(Br)c(CN2CCN(c3ncc(Cc4ccccc4)cn3)CC2)c1	none (no result: SENP6 inh, SENP8 block-2, SENP7 inh)
Cc1cc(OC(=O)c2ccccc2C)c([N+](=O)[O-])c(=O)[nH]1	CendR NRP1 mod 34.1
CCCCNc1ccc2nsnc2c1[N+](=O)[O-]	SENP6 inh 67
